Assays:
[1] = target: Delta-type opioid receptor (Homo sapiens) (UniProt P41143); assay: Antagonist activity at human cloned delta opioid receptor expressed in CHO cells assessed as inhibition of DPDPE-stimulated [35S]GTP-gamma-S binding; type: functional, cell-based
Method in brief: (§1)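 Agonist concentration-response curves for stimulated [35S]GTPγS binding are run with and without a single concentration of test compound. Ke = [L]/(DR−1), where DR is the ratio of agonist EC50 with and without compound.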

[2] = system: CHO; assay: Selectivity for human cloned kappa opioid receptor over human cloned mu opioid receptor expressed in CHO cells; type: cell-based
[3] = target: Mu-type opioid receptor (Homo sapiens) (UniProt P35372); assay: Antagonist activity at human cloned mu opioid receptor expressed in CHO cells assessed as inhibition of DAMGO-stimulated [35S]GTPgammaS binding; type: functional, cell-based; method in brief: as §1
Mu-type opioid receptor (Homo sapiens), sequence (P35372 whole entry): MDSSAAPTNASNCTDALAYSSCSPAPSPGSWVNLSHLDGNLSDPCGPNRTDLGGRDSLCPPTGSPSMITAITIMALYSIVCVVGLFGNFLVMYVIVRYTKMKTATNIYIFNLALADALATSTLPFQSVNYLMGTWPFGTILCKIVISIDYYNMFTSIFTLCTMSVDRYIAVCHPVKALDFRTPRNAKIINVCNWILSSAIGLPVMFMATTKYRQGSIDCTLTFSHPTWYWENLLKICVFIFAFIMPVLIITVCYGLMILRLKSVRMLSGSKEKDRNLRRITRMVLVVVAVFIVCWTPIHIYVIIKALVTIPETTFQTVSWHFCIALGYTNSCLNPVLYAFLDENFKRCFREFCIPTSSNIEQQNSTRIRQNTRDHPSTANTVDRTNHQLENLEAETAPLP

[4] = system: CHO; assay: Selectivity for human cloned kappa opioid receptor over human cloned delta opioid receptor expressed in CHO cells; type: cell-based
[5] = target: Kappa-type opioid receptor (Homo sapiens) (UniProt P41145); assay: Antagonist activity at human cloned kappa opioid receptor expressed in CHO cells assessed as inhibition of U69593-stimulated [35S]GTP-gamma-S binding; type: functional, cell-based; method in brief: as §1
Kappa-type opioid receptor (Homo sapiens), sequence (P41145 whole entry): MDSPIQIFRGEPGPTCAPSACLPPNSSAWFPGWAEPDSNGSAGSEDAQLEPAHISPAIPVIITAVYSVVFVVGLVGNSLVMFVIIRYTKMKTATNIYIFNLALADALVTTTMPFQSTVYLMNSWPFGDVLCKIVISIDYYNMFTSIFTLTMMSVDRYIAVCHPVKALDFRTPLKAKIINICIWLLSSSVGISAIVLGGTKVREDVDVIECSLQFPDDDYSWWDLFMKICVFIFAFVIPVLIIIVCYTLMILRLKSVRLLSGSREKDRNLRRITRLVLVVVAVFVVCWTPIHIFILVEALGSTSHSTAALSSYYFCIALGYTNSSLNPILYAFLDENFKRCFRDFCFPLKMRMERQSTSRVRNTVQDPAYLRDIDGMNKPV

Delta-type opioid receptor (Homo sapiens), sequence (P41143 whole entry): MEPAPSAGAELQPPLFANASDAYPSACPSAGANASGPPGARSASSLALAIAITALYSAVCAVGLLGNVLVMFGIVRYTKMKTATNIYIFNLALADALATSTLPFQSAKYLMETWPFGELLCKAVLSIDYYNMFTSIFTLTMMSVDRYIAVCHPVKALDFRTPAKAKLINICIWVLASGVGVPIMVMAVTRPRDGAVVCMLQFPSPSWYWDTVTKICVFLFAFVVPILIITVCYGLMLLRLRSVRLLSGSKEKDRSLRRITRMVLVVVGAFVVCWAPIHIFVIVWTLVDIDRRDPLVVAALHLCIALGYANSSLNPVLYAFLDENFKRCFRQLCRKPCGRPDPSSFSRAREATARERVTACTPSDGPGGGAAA

SMILES | Ke [1] | Ratio Ke [2] | Ke [3] | Ratio Ke [4] | Ke [5]
COc1ccc2c(c1)CN(CC(=O)N[C@H](CN1CC[C@@](C)(c3cccc(O)c3)[C@@H](C)C1)C(C)C)CC2 | 51.7 nM | 1 | 17.7 nM | 3 | 16.8 nM
CC(C)[C@@H](CN1CC[C@@](C)(c2cccc(O)c2)[C@@H](C)C1)NC(=O)CN1CCc2ccc(O)cc2C1 | 177 nM | 0.4 | 9.2 nM | 7.5 | 23.5 nM
CC(C)[C@@H](CN1CC[C@@](C)(c2cccc(O)c2)[C@@H](C)C1)NC(=O)[C@H]1Cc2ccccc2CN1 | – | – | – | – | 56 nM
CC(C)[C@@H](CN1CC[C@@](C)(c2cccc(O)c2)[C@@H](C)C1)NC(=O)[C@H]1Cc2ccc(NS(C)(=O)=O)cc2CN1 | 106 nM | 4.4 | 17.7 nM | 27 | 4 nM
CC(C)[C@@H](CN1CC[C@@](C)(c2cccc(O)c2)[C@@H](C)C1)NC(=O)c1nc2ccc(O)cc2[nH]1 | 290 nM | 0.7 | 15.6 nM | 13 | 22.4 nM
COc1ccc2c(c1)CN[C@@H](C(=O)N[C@H](CN1CC[C@@](C)(c3cccc(O)c3)[C@@H](C)C1)C(C)C)C2 | 118 nM | 857 | 51.4 nM | 1980 | 0.06 nM
CC[C@H](C)[C@@H](CN1CC[C@@](C)(c2cccc(O)c2)[C@@H](C)C1)NC(=O)[C@H]1Cc2ccc(O)cc2CN1 | 24 nM | 100 | 3 nM | 800 | 0.03 nM
CC(C)[C@@H](CN1CC[C@@](C)(c2cccc(O)c2)[C@@H](C)C1)NC(=O)CN1CCc2cc(O)ccc2C1 | 408 nM | 5.5 | 21.4 nM | 105 | 3.9 nM
CC(C)[C@@H](CN1CC[C@@](C)(c2cccc(O)c2)[C@@H](C)C1)NC(=O)[C@H]1Cc2ccc([N+](=O)[O-])cc2CN1 | 65 nM | 1.2 | 7.9 nM | 10 | 6.4 nM
COc1ccc2c(c1)CCN(CC(=O)N[C@H](CN1CC[C@@](C)(c3cccc(O)c3)[C@@H](C)C1)C(C)C)C2 | 76 nM | 0.4 | 11.4 nM | 3 | 26 nM
CC(C)CN(CCN1CC[C@@](C)(c2cccc(O)c2)[C@@H](C)C1)C(=O)[C@H]1Cc2ccc(O)cc2CN1 | 39 nM | 0.5 | 1 nM | 21 | 1.9 nM
CC(C)[C@@H](CN1CC[C@@](C)(c2cccc(O)c2)[C@@H](C)C1)NC(=O)c1cc2ccc(O)cc2[nH]1 | 97 nM | 0.7 | 23.8 nM | 3 | 34.1 nM
CC(C)[C@@H](CN1CC[C@@](C)(c2cccc(O)c2)[C@@H](C)C1)NC(=O)[C@H]1Cc2ccc(O)cc2CN1 | – | 1250 | – | 3800 | –
COc1ccc2cc(C(=O)N[C@H](CN3CC[C@@](C)(c4cccc(O)c4)[C@@H](C)C3)C(C)C)cnc2c1 | 158 nM | 1.7 | 19.5 nM | 14 | 11.4 nM
CC(C)[C@@H](CN1CC[C@@](C)(c2cccc(O)c2)[C@@H](C)C1)NC(=O)[C@H]1Cc2ccc(N)cc2CN1 | 373 nM | 63 | 12.6 nM | 1860 | 0.2 nM
CC(C)[C@@H](CN1CC[C@@](C)(c2cccc(O)c2)[C@@H](C)C1)NC(=O)c1cnc2cc(O)ccc2c1 | 229 nM | 5.2 | 48 nM | 25 | 9.3 nM
COc1ccc2nc(C(=O)N[C@H](CN3CC[C@@](C)(c4cccc(O)c4)[C@@H](C)C3)C(C)C)[nH]c2c1 | 102 nM | 0.3 | 8.5 nM | 3.6 | 28.4 nM
CC(C)[C@@H](CN1CC[C@@](C)(c2cccc(O)c2)[C@@H](C)C1)NC(=O)c1c[nH]c2cc(O)ccc12 | 224 nM | 1.1 | 4.8 nM | 50 | 4.5 nM
COc1ccc2cc(C(=O)N[C@H](CN3CC[C@@](C)(c4cccc(O)c4)[C@@H](C)C3)C(C)C)[nH]c2c1 | 282 nM | 1.3 | 13.7 nM | 26 | 10.9 nM
CC(C)CCN(CCN1CC[C@@](C)(c2cccc(O)c2)[C@@H](C)C1)C(=O)[C@H]1Cc2ccc(O)cc2CN1 | 9.3 nM | 0.4 | 0.5 nM | 8 | 1.2 nM
CC(=O)Nc1ccc2c(c1)CN[C@@H](C(=O)N[C@H](CN1CC[C@@](C)(c3cccc(O)c3)[C@@H](C)C1)C(C)C)C2 | 555 nM | 7.9 | 11 nM | 396 | 1.4 nM

Reference: ChEMBL document CHEMBL1144010, “Synthesis and in vitro opioid receptor functional antagonism of analogues of the selective kappa opioid receptor antagonist (3R)-7-hydroxy-N-((1S)-1-{[(3R,4R)-4-(3-hydroxyphenyl)-3,4-dimethyl-1-piperidinyl]methyl}-2-methylpropyl)-1,2,3,4-tetrahydro-3-isoquinolinecarboxamide (JDTic)” (J Med Chem, 2008)
